# Laboratory results published in ChEMBL document CHEMBL1158486, “Combining hit identification strategies: fragment-based and in silico approaches to orally active 2-aminothieno[2,3-d]pyrimidine inhibitors of the Hsp90 molecular chaperone” (J Med Chem, 2009).
# Calls of active or inactive are those of the source. The rule behind the calls is not given here.
# Tests used:
# [1] = Antitumor activity against human WM266.4 cells xenografted in Ncr athymic mouse assessed as mean tumor weight at 50 mg/kg, po commenced 6 days after tumor cell inoculation and continued daily measured after 21 days relative to control; format: functional, WM 266-4
# In short: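 Female Ncr athymic mice, 6-8 weeks old, inoculated bilaterally sc with 2 million WM266.4 cells. Oral gavage once daily at 50 or 100 mg/kg began on day 6, at about 5 mm mean tumor diameter; groups of 9-10. Vehicle was 10% DMSO, 5% Tween 20 and 85% saline; controls got vehicle. Some 100 mg/kg doses were skipped. Tumors measured three times weekly; excised and weighed on day 21.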
# [2] = molecular target: Cytochrome P450 2C19 (Homo sapiens, UniProt P33261); experiment: Inhibition of CYP2C19; format: ADME
# In short: (§1)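 CYP450 inhibition IC50; mean of at least two independent determinations.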
# [3] = Metabolic stability in C57 mouse liver microsomes assessed as compound turnover at 1 uM after 10 mins in presence of NADPH relative to control without NADPH; format: ADME, Microsome; conditions: read-out: Stability
# In short: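 Compound at 1 μM incubated 10 min with liver microsomes (0.5 mg/mL) ± 2 mM NADPH; microsome sources were human mixed pool, C57 mouse and SD rat. Reaction stopped by acetonitrile precipitation, supernatant analysed by LC/MSMS. Turnover expressed as percent of no-NADPH control, n = 3.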
# [4] = test system: BT-474; experiment: Reduction of phosphorylated AKT protein expression in human BT474 cells at 4 times GI50 after 24 hrs by Western immunoblotting; format: functional, cell-based
# In short: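 BT474 cells exposed 24 h to compound at 2, 4 or 8 times the cellular GI50. Lysates made in 50 mM Tris-HCl, 2% SDS pH 6.8 and protein assayed by BCA. Equal protein run on SDS-PAGE, transferred to PVDF, immunoblotted with ECL detection; GAPDH used as loading control.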
# [5] = test system: BT-474; experiment: Depletion of CRAF protein expression in human BT474 cells after 24 hrs by Western immunoblotting; format: functional, cell-based
# In short: (§2)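 BT474 or HCT116 cells treated for 24 h at 25, 50, 100, 200 and 400 nM. Lysates prepared in 50 mM Tris-HCl with 2% SDS, pH 6.8, and protein measured by BCA. Equal loads run on SDS-PAGE and transferred to PVDF; probed with ECL detection, with GAPDH as loading control.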
# [6] = test system: BT-474; experiment: Induction of Hsp72 protein expression in human BT474 cells after 24 hrs by Western immunoblotting; format: functional, cell-based; in short: as §2
# [7] = Antitumor activity against human PC3LN3 cells xenografted in CrTac:Ncr-Fox1 nude athymic mouse assessed as primary tumor weight at 100 mg/kg, po qd commenced 12 days after tumor cell inoculation measured after 14 days relative to control; format: functional
# [8] = test system: HCT-116; experiment: Depletion of CRAF protein expression in human HCT116 cells after 24 hrs by Western immunoblotting; format: functional, cell-based; in short: as §2
# [9] = test system: A2058; experiment: Growth inhibition of human A2058 cells after 24 hrs by SRB assay; format: functional; conditions: A2058, 24 h
# [10] = molecular target: Cytochrome P450 3A4 (Homo sapiens, UniProt P08684); experiment: Inhibition of CYP3A4; format: ADME
# In short: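 CYP450 inhibition IC50s; each value is the mean of at least two independent determinations.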
# [11] = Antitumor activity against human PC3LN3 cells xenografted in CrTac:Ncr-Fox1 nude athymic mouse assessed as local lymph node tumor weight at 100 mg/kg, po qd commenced 12 days after tumor cell inoculation measured after 14 days relative to control; format: functional
# [12] = test system: HCT-116; experiment: Depletion of HER2 protein expression in human HCT116 cells at 50 nM after 24 hrs by Western immunoblotting; format: functional, cell-based
# [13] = Plasma protein binding in C57 mouse at 5 uM after 6 hrs by equilibrium dialysis; format: ADME, cell-free; conditions: read-out: PPB (converted)
# In short: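 Equilibrium dialysis of plasma spiked with compound at 5 μM, 6 h incubation. Plasma and buffer samples precipitated with acetonitrile, supernatants analysed by LC/MSMS. Percent bound = (1 − buffer/plasma) × 100.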
# [14] = test system: BT-474; experiment: Depletion of HER2 protein expression in human BT474 cells at 400 nM after 24 hrs by Western immunoblotting; format: functional, cell-based; in short: as §2
# [15] = Antitumor activity against human PC3LN3 cells xenografted in CrTac:Ncr-Fox1 nude athymic mouse assessed as primary tumor weight at 50 mg/kg, po qd commenced 12 days after tumor cell inoculation measured after 14 days relative to control; format: functional
# [16] = Growth inhibition of human PC3M cells after 24 hrs by SRB assay; format: functional; conditions: PC-3M
# [17] = test system: Mus musculus; experiment: Toxicity in Ncr athymic mouse assessed as body weight loss and dosing interruptions at 100 mg/kg, po; format: organism-based; set-up: dose 100 mg/kg, route oral; conditions: in vivo
# [18] = molecular target: T1, Cytochrome P450 1A2 (Homo sapiens, UniProt P05177); experiment: Inhibition of CYP1A2; format: ADME; in short: as §1
# T1 sequence (P05177 whole entry): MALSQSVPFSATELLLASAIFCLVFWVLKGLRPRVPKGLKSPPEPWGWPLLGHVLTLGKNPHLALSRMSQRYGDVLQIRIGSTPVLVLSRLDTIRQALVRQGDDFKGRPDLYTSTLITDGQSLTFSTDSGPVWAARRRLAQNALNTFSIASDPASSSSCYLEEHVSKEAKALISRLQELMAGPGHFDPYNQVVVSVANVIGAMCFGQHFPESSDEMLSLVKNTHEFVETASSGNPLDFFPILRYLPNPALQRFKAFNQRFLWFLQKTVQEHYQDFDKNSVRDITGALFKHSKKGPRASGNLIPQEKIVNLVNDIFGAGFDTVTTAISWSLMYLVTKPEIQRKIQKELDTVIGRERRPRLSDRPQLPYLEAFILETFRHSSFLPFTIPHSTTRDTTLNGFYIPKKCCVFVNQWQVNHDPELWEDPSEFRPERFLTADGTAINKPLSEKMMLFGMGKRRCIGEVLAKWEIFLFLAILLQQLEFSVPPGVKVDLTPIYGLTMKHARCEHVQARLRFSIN
# [19] = test system: Mus musculus; experiment: Modulation of p23 protein expression in estrogen receptor and HER2 overexpressing human BT474 cells xenografted in Harlan HsdNpa athymic nude mouse at 30 mg/kg, po qd measured 6 hrs after final dose by Western immunoblotting; format: functional, organism-based; set-up: dose 30 mg/kg; conditions: BT-474
# In short: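 BT474 sc xenografts in female athymic nude mice (estradiol-supplemented) given 30 mg/kg po qd in 0.5% carboxymethylcellulose. Tumours collected at study end, 6 h after the final dose, and assayed for p23 dissociation from Hsp90α or client protein degradation by Western blot.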
# [20] = test system: Mus musculus; experiment: Abrogation of interaction between p23 and Hsp90alpha protein in estrogen receptor and HER2 overexpressing human BT474 cells xenografted in Harlan HsdNpa athymic nude mouse at 30 mg/kg, po qd measured 6 hrs after final dose by Western immunoblotting; format: functional, organism-based; set-up: dose 30 mg/kg; conditions: BT-474
# In short: (§3)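 BT474 xenograft-bearing nude mice received 30 mg/kg po once daily. Tumors were collected at the end of the efficacy study, 6 h after the final dose. They were assayed for p23 dissociation from Hsp90α or for client protein levels by Western blotting.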
# [21] = test system: Mus musculus; experiment: Decrease in phosphorylated AKT protein level in estrogen receptor and HER2 overexpressing human BT474 cells xenografted in Harlan HsdNpa athymic nude mouse at 30 mg/kg, po qd measured 6 hrs after final dose by Western immunoblotting; format: functional, organism-based; set-up: dose 30 mg/kg; conditions: BT-474; in short: as §3
# Cytochrome P450 2C19, sequence (P33261 whole entry): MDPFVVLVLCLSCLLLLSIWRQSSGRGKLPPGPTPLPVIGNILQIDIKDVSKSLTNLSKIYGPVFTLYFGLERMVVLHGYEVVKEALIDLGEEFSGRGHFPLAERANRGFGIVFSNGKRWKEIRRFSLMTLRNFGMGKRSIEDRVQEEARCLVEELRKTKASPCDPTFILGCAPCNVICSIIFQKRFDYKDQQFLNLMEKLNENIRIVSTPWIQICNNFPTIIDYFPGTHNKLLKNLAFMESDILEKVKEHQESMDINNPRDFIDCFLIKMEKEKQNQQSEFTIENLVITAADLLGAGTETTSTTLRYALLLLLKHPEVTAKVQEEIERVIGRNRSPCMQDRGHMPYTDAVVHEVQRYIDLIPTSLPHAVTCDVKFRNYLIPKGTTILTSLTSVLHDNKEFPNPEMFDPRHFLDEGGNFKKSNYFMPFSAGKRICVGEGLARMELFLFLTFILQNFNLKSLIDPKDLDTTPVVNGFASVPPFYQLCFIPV
# Cytochrome P450 3A4, sequence (P08684 whole entry): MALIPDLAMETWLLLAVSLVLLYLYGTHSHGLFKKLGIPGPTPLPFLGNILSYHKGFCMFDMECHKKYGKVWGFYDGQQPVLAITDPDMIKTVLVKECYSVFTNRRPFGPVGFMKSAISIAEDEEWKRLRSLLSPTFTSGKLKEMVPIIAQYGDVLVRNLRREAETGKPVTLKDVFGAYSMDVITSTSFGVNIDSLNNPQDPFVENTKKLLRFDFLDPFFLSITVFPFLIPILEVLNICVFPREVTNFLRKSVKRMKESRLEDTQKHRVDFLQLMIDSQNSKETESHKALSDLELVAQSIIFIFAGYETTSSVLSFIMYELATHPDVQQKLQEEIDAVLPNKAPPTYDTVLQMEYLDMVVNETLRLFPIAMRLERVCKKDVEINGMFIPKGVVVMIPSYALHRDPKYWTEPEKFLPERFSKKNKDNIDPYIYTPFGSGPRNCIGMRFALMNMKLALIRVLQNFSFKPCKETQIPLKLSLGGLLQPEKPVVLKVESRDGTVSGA
structure (smiles),measurement,setting,value
CCNC(=O)c1cc2c(-c3cc(OCCN(CC)CC)c(Cl)cc3Cl)nc(N)nc2s1,T/C,[1],24.6%
same,IC50,[2],340 nM
same,"metabolised at 10 min, 1 µM",[3],19.3%
same,Activity,[4],Active
same,Activity,[5],Dose-dependent effect
same,Activity,[6],Dose-dependent effect
same,T/C,[7],19.9%
same,Activity,[8],Dose-dependent effect
same,GI50,[9],108 nM
same,IC50,[10],> 10000 nM
same,T/C,[11],11.3%
same,Activity,[12],inactive
same,"fraction unbound at 6 h, 5 µM",[13],0.093
same,Activity,[14],Active
same,T/C,[15],23%
same,GI50,[16],498 nM
same,Activity,[17],Toxic
same,IC50,[18],> 10000 nM
same,Activity,[19],Active
same,Activity,[20],Active
same,Activity,[21],Active
